In ChEMBL document CHEMBL4428027, “3-Hydroxypyrimidine-2,4-diones as Selective Active Site Inhibitors of HIV Reverse Transcriptase-Associated RNase H: Design, Synthesis, and Biochemical Evaluations” (J Med Chem, 2016):

Tests used:
[1] = biological target: T1, Human immunodeficiency virus type 1 reverse transcriptase (Human immunodeficiency virus 1, UniProt Q72547); test: Inhibition of RNase H activity of full length recombinant HIV1 reverse transcriptase assessed as reduction in nonspecific internal cleavage using HTS1 substrate; conditions: read-out: IC50
How it was run: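 Recombinant p66/p51 RT heterodimer. Fluorescent RNA/DNA duplex substrate HTS-1 measures internal cleavage. IC50 is the mean of at least three independent experiments.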

[2] = biological target: T1, Human immunodeficiency virus type 1 reverse transcriptase; test: Inhibition of polymerase activity of HIV1 reverse transcriptase using poly(rA)-oligo(dT)16 and [3H]-TTP incubated for 20 mins by liquid scintillation spectrometry
How it was run: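 Reaction mix: 10 µM [3H]-TTP, 40 nM poly(rA)-oligo(dT)16, 50 mM Tris-HCl pH 7.4 (37°C), 60 mM KCl, 5 mM MgCl2. Started with 10 nM RT; 20 min at 37°C. Quenched in ice-cold 10% TCA with 20 mM sodium pyrophosphate, then glass-fibre filtered and washed with TCA and ethanol. Label incorporation read by liquid scintillation.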

[3] = biological target: T1, Human immunodeficiency virus type 1 reverse transcriptase; test: Inhibition of re-constituted HIV1 reverse transcriptase RNase H domain fragment
How it was run: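 Secondary check using a catalytically active, isolated HIV RNase H domain fragment (reconstituted) with duplex substrate HTS-1.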

[4] = biological target: T1, Human immunodeficiency virus type 1 reverse transcriptase; test: Inhibition of RNase H activity of full length recombinant HIV1 reverse transcriptase assessed as reduction in RNA 5'-end directed cleavage using HTS3 substrate
[5] = biological target: T1, Human immunodeficiency virus type 1 reverse transcriptase; test: Inhibition of RNase H activity of full length recombinant HIV1 reverse transcriptase assessed as reduction in DNA 3'-end cleavage using HTS2 substrate
How it was run: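 Recombinant p66/p51 RT heterodimer. Fluorescent RNA/DNA duplex substrate HTS-2 reports DNA 3′-end-directed (polymerase-dependent) cleavage. IC50 is the mean of at least three independent experiments.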

[6] = Toxicity against human HeLa P4/R5 cells; type: cell-based

Row | SMILES | IC50 [1] [nM] | IC50 [2] | IC50 ([3]; read-out: IC50) [nM] | IC50 ([4]; read-out: IC50) [µM] | IC50 ([5]; read-out: IC50) [µM] | CC50 [6] [µM] | IC50 [4] | IC50 [5] | IC50 ([2]; read-out: IC50) [µM] | IC50 [3]
1 | COc1cccc(-c2cccc(Oc3cc(=O)n(O)c(=O)n3C)c2)c1 | 1000 | Not Active | 3600 | 9.4 | 17 | 5 |  |  |  | 
2 | Cn1c(Oc2ccc(-c3ccc(C(F)(F)F)cc3)cc2)cc(=O)n(O)c1=O | 6200 | Not Active |  |  |  |  | Not Active | Not Active |  | 
3 | COc1ccccc1-c1ccc(Nc2cc(=O)n(O)c(=O)n2C)cc1 | 2800 | Not Active |  | 8.9 | 9.3 |  |  |  |  | 
4 | COc1cccc(-c2ccccc2Oc2cc(=O)n(O)c(=O)n2C)c1 | 5700 | Not Active | 12000 |  |  | 6 | Not Active | Not Active |  | 
5 | Cn1c(Nc2ccc(-c3ccccc3)cc2)cc(=O)n(O)c1=O | 800 | Not Active | 1700 | 5.1 | 3.5 | 6 |  |  |  | 
6 | Cc1ccc(-c2cccc(Nc3cc(=O)n(O)c(=O)n3C)c2)cc1 | 1700 |  |  | 6.2 | 7.2 |  |  |  | 17 | 
7 | Cn1c(Oc2ccc(-c3ccc(C#N)cc3)cc2)cc(=O)n(O)c1=O | 2500 | Not Active |  | 4.7 | 11 |  |  |  |  | 
8 | Cn1c(Oc2ccccc2-c2ccccc2O)cc(=O)n(O)c1=O | 11000 | Not Active |  |  |  |  | Not Active | Not Active |  | 
9 | Cn1c(Oc2ccc(-c3cccc(C#N)c3)cc2)cc(=O)n(O)c1=O | 1900 | Not Active |  | 11 | 13 |  |  |  |  | 
10 | Cc1ccc(-c2ccc(Nc3cc(=O)n(O)c(=O)n3C)cc2)cc1 | 2700 | Not Active | 1900 | 6.6 | 6.5 | 5 |  |  |  | 
11 | COc1ccc(-c2cccc(Nc3cc(=O)n(O)c(=O)n3C)c2)cc1OC | 500 |  | 900 | 3 | 2.2 | 10 |  |  | 5.8 | 
12 | Cn1c(Nc2cccc(-c3ccc(C#N)cc3)c2)cc(=O)n(O)c1=O | 700 |  | 1000 | 3.4 | 2.3 | 10 |  |  | 5 | 
13 | Cn1c(Nc2ccc(-c3ccc(C#N)cc3)cc2)cc(=O)n(O)c1=O | 1100 |  | 1000 | 3.7 | 2.6 | 12 |  |  | 3.3 | 
14 | O=c1cc(Nc2ccc(-c3cccc(O)c3)cc2)[nH]c(=O)n1O | 220 |  |  | 0.4 | 0.43 |  |  |  | 0.79 | 
15 | Cn1c(Oc2ccc(-c3ccncc3)cc2)cc(=O)n(O)c1=O | 3700 | Not Active |  | 10 |  |  |  | Not Active |  | 
16 | COc1ccccc1-c1ccccc1Oc1cc(=O)n(O)c(=O)n1C | 8100 | Not Active | 13000 |  |  | 8 | Not Active | Not Active |  | 
17 | COc1ccc(-c2cccc(Nc3cc(=O)n(O)c(=O)n3C)c2)c(OC)c1 | 1000 |  | 1100 | 4.2 | 2.1 | 6 |  |  | 6.3 | 
18 | Cn1c(Nc2ccc(-c3ccc(C(F)(F)F)cc3)cc2)cc(=O)n(O)c1=O | 3600 | Not Active | 2200 | 6.6 | 8.9 | 10 |  |  |  | 
19 | Cn1c(Oc2cccc(-c3ccc(C(F)(F)F)cc3)c2)cc(=O)n(O)c1=O | 9500 | Not Active |  |  |  | > 25 | Not Active | Not Active |  | Not Active
20 | O=c1cc(Nc2ccc(-c3ccccc3O)cc2)[nH]c(=O)n1O | 240 |  |  | 0.46 | 0.49 |  |  |  | 0.83 | 
21 | COc1cccc(-c2ccc(Nc3cc(=O)n(O)c(=O)n3C)cc2)c1 | 800 | Not Active | 1700 | 5.1 | 3.5 | 6 |  |  |  | 
22 | COc1ccc(-c2cccc(Nc3cc(=O)n(O)c(=O)n3C)c2)cc1 | 500 |  | 1100 | 3.1 | 2.6 | 3 |  |  | 3.6 | 
23 | Cn1c(Oc2cccc(-c3ccccc3)c2)cc(=O)n(O)c1=O | 1000 | Not Active | 3900 | 15 |  | 3 |  | Not Active |  | 

Row | SMILES | IC50 [1] [nM] | IC50 [2] | IC50 ([3]; read-out: IC50) [nM] | IC50 ([4]; read-out: IC50) [µM] | IC50 ([5]; read-out: IC50) [µM] | CC50 [6] [µM] | IC50 [4] | IC50 [5] | IC50 ([2]; read-out: IC50) [µM] | IC50 [3]
24 | COc1ccccc1-c1cccc(Nc2cc(=O)n(O)c(=O)n2C)c1 | 1200 |  | 1000 | 3.8 | 2.1 | 6 |  |  | 6.6 | 
25 | Cn1c(Oc2cccc(-c3cccc(C#N)c3)c2)cc(=O)n(O)c1=O | 900 | Not Active |  | 4.6 | 6.7 |  |  |  |  | 
26 | COc1cccc(OC)c1-c1cccc(Nc2cc(=O)n(O)c(=O)n2C)c1 | 1900 | Not Active | 1200 | 4.5 | 6.9 | 8 |  |  |  | 
27 | O=c1nc(Nc2ccc(-c3cnc4ccccc4c3)cc2)c2cccnc2n1O |  |  |  |  |  | 2 |  |  |  | 
28 | COc1ccc(-c2ccc(Nc3cc(=O)n(O)c(=O)n3C)cc2)c(OC)c1 | 1500 | Not Active |  | 5.3 | 4.3 |  |  |  |  | 
29 | Cn1c(Oc2cccc(-c3ccc(C#N)cc3)c2)cc(=O)n(O)c1=O | 1200 | Not Active |  | 3.9 | 6.9 |  |  |  |  | 
30 | Cn1c(Oc2ccc(-c3ccccc3)cc2)cc(=O)n(O)c1=O | 1900 | Not Active | 2100 | 6 | 5.3 | 5 |  |  |  | 
31 | COc1cc(OC)cc(-c2ccc(Nc3cc(=O)n(O)c(=O)n3C)cc2)c1 | 1600 |  | 1800 | 9.2 | 7.2 | 15 |  |  | 6.5 | 
32 | O=c1cc(Nc2ccc(-c3ccc(O)cc3)cc2)[nH]c(=O)n1O | 180 |  |  | 0.37 | 0.45 |  |  |  | 0.82 | 
33 | COc1ccccc1-c1ccc(Oc2cc(=O)n(O)c(=O)n2C)cc1 | 2800 | Not Active | 6200 | 22 |  | 5 |  | Not Active |  | 
34 | O=c1cc(Nc2ccc(-c3ccc(Cl)cc3)cc2)[nH]c(=O)n1O | 470 |  |  | 0.6 | 0.66 |  |  |  | 0.99 | 
35 | Cn1c(Nc2cccc(-c3cncnc3)c2)cc(=O)n(O)c1=O | 1400 | Not Active | 900 | 3.9 | 4.1 | > 25 |  |  |  | 
36 | COc1ccccc1-c1cccc(Oc2cc(=O)n(O)c(=O)n2C)c1 | 2500 | Not Active | 4400 | 13 |  | 6 |  | Not Active |  | 
37 | Cc1noc(C)c1-c1ccccc1Nc1cc(=O)n(O)c(=O)n1C | 6600 | Not Active |  |  |  |  | Not Active | Not Active |  | 
38 | Cn1c(Oc2ccccc2-c2ccc(C(F)(F)F)cc2)cc(=O)n(O)c1=O | 3900 | Not Active | 5100 | 21 |  | 6 |  | Not Active |  | 
39 | COc1ccc(-c2cccc(Oc3cc(=O)n(O)c(=O)n3C)c2)cc1 | 400 | Not Active | 1800 | 4.7 | 4 | 2.5 |  |  |  | 
40 | O=c1cc(Nc2ccc(-c3ccccc3)cc2)[nH]c(=O)n1O | 250 |  | 150 | 0.3 | 0.3 | > 25 |  |  | 2 | 
41 | COc1cc(OC)cc(-c2cccc(Nc3cc(=O)n(O)c(=O)n3C)c2)c1 | 600 | Not Active | 1400 | 4 | 2.8 | 10 |  |  |  | 
42 | Cn1c(Oc2ccc(-c3ccc(Cl)cc3)cc2)cc(=O)n(O)c1=O | 2400 | Not Active |  | 11 |  |  |  | Not Active |  | 
43 | O=c1cc(Nc2cccc(-c3ccc(Cl)cc3)c2)[nH]c(=O)n1O | 220 |  |  | 0.37 | 0.45 |  |  |  | 0.86 | 
44 | COc1ccc(-c2ccc(Oc3cc(=O)n(O)c(=O)n3C)cc2)cc1 | 1600 | Not Active | 4700 | 12 | 11 | 6 |  |  |  | 
45 | Cn1c(Nc2cccc(-c3ccc(O)cc3)c2)cc(=O)n(O)c1=O | 750 |  |  | 2.7 | 3.8 |  |  |  | 12 | 
46 | Cn1c(Oc2ccccc2-c2ccc(Cl)cc2)cc(=O)n(O)c1=O | 3300 |  |  | 13 |  |  |  | Not Active | 14 | 
